Shown are actives, neighbours in structure and some others; about 3.2% of the full set was active somewhere.
OX1R antag-1 – OX1R (human) antagonism. O43613. OX1R-expressing cells, FRET antagonist read-out. inhibition, % at 6.6 µM. 330,000 compounds, 1.8% hits; in the data active = inhibition mostly above about 38%, no sharp cut-off; inactive = mostly below about 40%;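 also: 0% = agonist challenge alone and 100% = reference antagonist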
OX1R antag-2 – blocks the human orexin 1 receptor; O43613; CHO/OX1R cells, Fluo-8 calcium fluorescence, orexin A; inhibition, % at 5 µM; 330,000 compounds, 0.43% hits;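 active = inhibition above its plate's threshold, mean inhibition of all tested compounds on the plate plus 3 SD, cut at about 37% in these data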;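 also: 0% = orexin A challenge wells and 100% = SB-334867-A antagonist wells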
TRPN1 ag – agonists of zebrafish TRPN1 channel; AID 1424; 220,000 compounds, 0.18% hits; HEK293 zebrafish TRPN1-YFP, Fluo-8 calcium fluorescence; 100% = response to 87 µM carbachol; activation, % at 3 µM;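 active = activation above its plate's cutoff, the mean activation of test wells on that plate plus 3 SD, cut at about 19% in these data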;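 also: 0% = DMSO alone and 100% = 87 µM carbachol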
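Material – zebrafish TRPN1-YFP in HEK293 cells · Doses – 3 µM single point · Schedule – dye 1 h 37 °C plus 30 min RT · Signal – Fluo-8 calcium fluorescence, excitation 470-495 nm, emission 515-575 nm · Read-out – % activation versus carbachol response · Control set – carbachol high, DMSO low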
TRPML3 agonist – human mucolipin-3 channel agonism; HEK293 TRPML3-YFP, Fluo-8 calcium fluorescence; 100% = the carbachol control signal; activation, % at 3 µM; 220,000 compounds, 0.29% hits; AID 1448; Q8TDD5;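 active = activation above its plate's cutoff, the mean activation of the plate's test wells plus 3 SD, cut at about 12% in these data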;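 also: 0% = DMSO only wells and 100% = carbachol wells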
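Material: HEK293 cells stably carrying human TRPML3-YFP; compound dosing: single dose, 3 µM final nominal compound, 0.3% DMSO final; incubation: 1-h 37 °C dye load, 5-s basal, 120-s post-compound reads; technique: Fluo-8 intracellular calcium fluorescence, excitation 470-495 nm, emission 515-575 nm; read-out basis: percent activation from peak-to-basal fluorescence ratio, scaled between DMSO and carbachol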
CHO parental Ca – counter-screen for OX1R antagonists: effect in parental CHO cells; parental CHO-K1, ATP-induced calcium, Fluo-8 fluorescence; inhibition, % at 5.6 µM; 330,000 compounds, 0.63% hits;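 active = inhibition above that plate's mean sample inhibition plus 3 SD, cut at about 26% in these data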;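 also: 0% = ATP-challenged DMSO wells and 100% = DMSO wells without ATP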
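Material: Parental CHO cells | Reagent: ATP | Compound dosing: Single nominal dose of 5.6 µM per compound | Detection: Intracellular calcium via Fluo-8 no-wash fluorescent dye | Read-out: % inhibition of ATP-induced calcium mobilization | Benchmarks: Low control ATP plus DMSO, high control DMSO only | Replicates: Singlicate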
GPR7 antag – human neuropeptides B/W receptor 1 antagonism. GPR7-expressing cells, fluorescence antagonist assay. inhibition, % at 4.4 µM. 290,000 compounds, 1.1% hits; in the data active = inhibition above about 16%, passing the limit was not always enough;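 also: cells stimulated with the agonist NPW; 0% = agonist with vehicle and 100% = vehicle without agonist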
Target sequence (P48145 whole entry, looked up): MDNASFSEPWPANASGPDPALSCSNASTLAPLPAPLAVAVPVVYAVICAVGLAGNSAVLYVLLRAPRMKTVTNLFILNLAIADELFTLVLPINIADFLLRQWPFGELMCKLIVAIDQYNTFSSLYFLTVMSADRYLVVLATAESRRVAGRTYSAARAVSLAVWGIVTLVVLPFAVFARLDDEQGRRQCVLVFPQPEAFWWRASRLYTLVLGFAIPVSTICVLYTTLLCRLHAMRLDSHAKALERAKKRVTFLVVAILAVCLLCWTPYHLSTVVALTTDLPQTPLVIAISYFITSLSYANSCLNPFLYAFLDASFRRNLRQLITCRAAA
* marks the source's active call; other numbers are inactive results.

What do the screens show for `O=C(O)c1ccc(N2C(=O)CC(SC(=NCc3ccc4c(c3)OCO4)Nc3ccccc3)C2=O)cc1` (stereo unspecified)?
OX1R antag-1: 7; OX1R antag-2: 0; TRPN1 ag: 1; TRPML3 agonist: 0; CHO parental Ca: -2; GPR7 antag: -6

How did CCCCCCCCCCCCCCCC[N+](C)(C)CCN(Cc1ccc(OC)cc1)c1ncccn1 do in these assays?
OX1R antag-1: 7; OX1R antag-2: 46*; CHO parental Ca: 64*

How did CCN(Cc1nc2cc(Cl)ccc2c(=O)[nH]1)C(=O)c1ccc(C)c(NC(=O)c2ccco2)c1 do in these assays?
OX1R antag-1: 76*; OX1R antag-2: 25; CHO parental Ca: -29

Results for Cc1ccc(C)c(N(C)C(=O)CCS(=O)(=O)c2cccc3nonc23)c1 ?
OX1R antag-1: 41; OX1R antag-2: -9; CHO parental Ca: -2; GPR7 antag: 0

Results for Cn1nc([N+](=O)[O-])nc1Sc1nnnn1-c1ccc(C(=O)O)cc1 ?
OX1R antag-1: 37; OX1R antag-2: -9; TRPN1 ag: 2; TRPML3 agonist: 1; CHO parental Ca: -9; GPR7 antag: 2

How did COc1ccc(/C(C#N)=C/c2ccccn2)cc1 do in these assays?
OX1R antag-1: 10; OX1R antag-2: -69; TRPN1 ag: 0; TRPML3 agonist: 2; CHO parental Ca: -20; GPR7 antag: 7

Results for C=CCN(CC=C)S(=O)(=O)c1ccc(NC(=S)NC(=O)/C=C/c2ccc(C)cc2)cc1 ?
OX1R antag-1: 16; OX1R antag-2: -7; TRPN1 ag: 0; TRPML3 agonist: 1; CHO parental Ca: 36*; GPR7 antag: 6

What do the screens show for `C[C@@H]1NC(=O)[C@H](CC(N)=O)NC(=O)c2cc([N+](=O)[O-])cc(I)c2OCC[C@@H](C(=O)NC(CC(=O)O)C(N)=O)NC1=O` (stereo partly specified)?
OX1R antag-1: 31; OX1R antag-2: -4; TRPN1 ag: 2; TRPML3 agonist: 1; CHO parental Ca: -8; GPR7 antag: -10

How did O=C(CCC(=O)N1CCOc2ccccc21)NCCCN1CCN(Cc2ccccc2)CC1 do in these assays?
OX1R antag-1: 6; OX1R antag-2: -7; CHO parental Ca: -20; GPR7 antag: 21*

Results for CC(Sc1nc2ccccc2c(=O)n1CC1CCCO1)C(=O)N(C)c1ccccc1 (stereo unspecified) ?
OX1R antag-1: 32*; OX1R antag-2: -19; CHO parental Ca: -22

What do the screens show for `On1ccccc1=S`?
OX1R antag-1: 14; OX1R antag-2: 37*; CHO parental Ca: 41*

How did Cc1cc(Nc2ccc(N(C)C)cc2)n2ncnc2n1 do in these assays?
OX1R antag-1: 3; OX1R antag-2: -7; CHO parental Ca: -6; GPR7 antag: -15

What do the screens show for `CC(=O)N1CCOc2cc(S(=O)(=O)N3CCN(c4ccccc4)CC3)c(Cl)cc21`?
OX1R antag-1: 6; OX1R antag-2: -8; CHO parental Ca: 6; GPR7 antag: 5

Results for CSc1cccc(NC(N)=O)c1 ?
OX1R antag-1: 1; OX1R antag-2: -9; TRPN1 ag: -1; TRPML3 agonist: 0; CHO parental Ca: 7; GPR7 antag: -18

How did CN(CC(=O)Nc1cccc(S(=O)(=O)N2CCCC2)c1)CC(=O)Nc1ccc(Cl)c(C(F)(F)F)c1 do in these assays?
OX1R antag-1: 14; OX1R antag-2: -3; CHO parental Ca: 54*

How did Cc1ccc(C(=O)N/N=C\c2ccc([N+](=O)[O-])s2)cn1 do in these assays?
OX1R antag-1: 53; OX1R antag-2: -8; TRPN1 ag: 0; TRPML3 agonist: 1; CHO parental Ca: -13; GPR7 antag: -3

How did Cc1ccc(NC(=O)CN(C)S(=O)(=O)c2cccc3cccnc23)cc1C do in these assays?
OX1R antag-1: 39*; OX1R antag-2: -20; CHO parental Ca: -10; GPR7 antag: -3

Results for CCc1nc(SCC(=O)c2c[nH]c3ccccc23)n[nH]1 ?
OX1R antag-1: 4; OX1R antag-2: -12; TRPN1 ag: -2; TRPML3 agonist: 0; CHO parental Ca: -3; GPR7 antag: -11

Results for CCS(=O)(=O)N1CCC(NC(=O)C(Cc2cc(OC)ccc2OC)NC(C)=O)CC1 (stereo unspecified) ?
OX1R antag-1: 29; OX1R antag-2: -5; CHO parental Ca: -1; GPR7 antag: -1

How did CCn1c(C)nc2cc(C(=O)NN=Cc3ccc([N+](=O)[O-])cc3)ccc21 do in these assays?
OX1R antag-1: 14; OX1R antag-2: -17; CHO parental Ca: -5

Results for COC(=O)C1=C(C)Nc2c(c(=O)n(C)c(=O)n2C)C1c1ccncc1 (stereo unspecified) ?
OX1R antag-1: 15; OX1R antag-2: 0; TRPN1 ag: 1; TRPML3 agonist: 1; CHO parental Ca: 2; GPR7 antag: -3

Results for COc1cc(-c2c(C(C)=O)c(C)nc3c2C(=O)c2ccccc2-3)cc(OC)c1OC ?
GPR7 antag: -2

Results for O=c1cc(-c2ccccc2)c2cc(Cl)c(O)c(CN3CCOCC3)c2o1 ?
OX1R antag-1: 65*; OX1R antag-2: -4; TRPN1 ag: 1; TRPML3 agonist: 2; CHO parental Ca: -4; GPR7 antag: -12

How did CCSC(=O)N(CC)CC(=O)Nc1c(CC)cccc1CC do in these assays?
OX1R antag-1: 22; OX1R antag-2: -11; TRPN1 ag: -1; TRPML3 agonist: 0; CHO parental Ca: -9; GPR7 antag: 21*

What do the screens show for `CCOc1ccc(S(=O)(=O)N2CCN(c3ccc(C)cc3C)CC2)cc1`?
OX1R antag-1: 9; OX1R antag-2: -18; TRPN1 ag: -1; TRPML3 agonist: 0; CHO parental Ca: 27*; GPR7 antag: -10

How did COc1ccc(N/C(N)=N/c2nc(CSc3nnc(C)s3)cc(=O)[nH]2)cc1 do in these assays?
OX1R antag-1: 12; OX1R antag-2: -24; TRPN1 ag: 0; TRPML3 agonist: 1; CHO parental Ca: -7; GPR7 antag: 1

Results for Cc1nc2ccc(NC(=O)c3ccc4ccccc4n3)cc2s1 ?
OX1R antag-1: 65*; OX1R antag-2: 0; TRPN1 ag: -2; TRPML3 agonist: 0; CHO parental Ca: -17; GPR7 antag: -8

Results for COc1ccc(C)cc1NC(=O)c1ccccc1NS(=O)(=O)c1cccc2cccnc12 ?
OX1R antag-1: 70*; OX1R antag-2: 15; TRPN1 ag: 3; TRPML3 agonist: 0; CHO parental Ca: -12; GPR7 antag: -3
